# Results reported in the array DNA melting data of Ke et al. (doi:10.1101/2024.01.08.574731).
# Experiments:
# [1] = melting temperature; fluorescence melt of hairpins on a sequencing array, two-state fit, raised by 9.35 °C to match UV melts; settings: sodium 0.088 M
# How it was run: (§1)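 Folding enthalpy and melting temperature come from bootstrapped two-state fits to Cy3 fluorescence of library hairpins carrying annealed Cy3 and quencher oligos on a sequenced MiSeq flow cell. Imaging was done in 50 mM Na-HEPES pH 8.0, 25 mM NaCl, stepping by 2.5 °C up to 60 °C, and signals were normalised to pre-quench Cy3 and to control constructs. Results of four replicates were combined by inverse variance, and fitted temperatures were raised by 9.35 °C to match UV melts.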
# [2] = folding enthalpy; higher = less favourable; fluorescence melt of hairpins on a sequencing array, two-state fit; settings: sodium 0.088 M
# How it was run: as §1
Sequence,Tm [1] [°C],folding enthalpy [2] [kcal/mol]
GCATATGAAAATATGC ((((((....)))))),52.9,-29.2
GCAGGCGAAAGCCAGTGC ((((((....)))..))),49.5,-18.9
GCACCGGGAAACCGACGC ((..(((....)))..)),38,-24.1
GTTGAGTCGAAAGACAAC (((..(((....)))))),31,-14.6
GCGAAGGGAAACCTTTGC ((.((((....)))).)),49.8,-34.6
GCCGTACGAAAGTAAGGC (((.(((....))).))),60.1,-36.6
GCTCCGCGAAAGCACAGC (((..((....))..))),31.3,-8.71
GGTTTACCGAAAGGTACC (((..(((....)))))),32.4,-9.75
GATCTGGGACCAGATC ((((((....)))))),54.7,-43.4
GATCGAACGTCGATC ((((((...)))))),49.3,-34.9
GAGAATCCGAAAGGACTC (((..(((....)))))),27.7,-16
GTAGCCGGAAACGACTAC ((((.((....)).)))),46.6,-34.4
GAGTAGGGAAACCTACTC (((((((....))))))),57,-46.6
GCATTGCGAAAGCCTTGC (((..((....))..))),39.3,-25
TATTCGAAAGAATA (((((....))))),36.7,-14.3
GCCAATGGAAACATTGGC (((((((....))))))),67.8,-38.3
GATCAAGTGCTTGATC ((((((....)))))),47.2,-41.2
GGCTACGAAAGTATGGCC ((((((....)))..))),47.3,-25.7
GTTAACCCGAAAGGGAAC (((..(((....)))))),25.9,-12.2
GCGATGCGAAAGCACAGC ((..(((....)))..)),52,-19.2
GATCGAGCGATCGATC ((((((....)))))),57.5,-35.6
GATCGACGAGTCGATC ((((((....)))))),64,-45.8
GCTCAGGGAAACCTGAAC (.(((((....))))).),37.7,-17.4

Sequence,Tm [1] [°C],folding enthalpy [2] [kcal/mol]
GCGCTACGAAAGTATCGC (((.(((....))).))),53.9,-42.1
GTTTTAGAAATAAAAC ((((((....)))))),36.7,-22.3
GGTGAACCGAAAGGTACC (((..(((....)))))),37.8,-18
GTGCTTGGAAACAAGTAC ((.((((....)))).)),49.2,-32.3
GCAGTTCGAAAGAATGC (((.(((....)))))),41.2,-21.4
GTCGTTGGAAACAATGGC (.(.(((....))).).),35,-24.8
GTCGATACGAAAGTAGAC (((..(((....)))))),35.8,-20.3
GTGGTAGGAAACTACTAC ((.((((....)))).)),41.8,-32.2
GAGAGGGGAAACTCTCTC (((((.(....).))))),49.4,-26.2
GATCGAGGTATCGATC ((((((....)))))),58.7,-39.6
GACCACGAAAGTGGCGTC ((((((....)))..))),45.6,-12.5
GCTGACGGAAACACCAGC ((((..(....)..)))),33.3,-13.1
GTGAGTGGAAACGTTCAC ((((..(....)..)))),28.4,-11.2
GCTCAGCGAAAGCTCGGC ((..(((....)))..)),39.5,-14.5
GCCTTCGAAAGAAGGGC ((((((....))).))),63.1,-15
GATCACAGCTGTGATC ((((((....)))))),59,-41.9
GCACGCGAAAGCGACTGC ((((((....)))..))),43.8,-12.6
GCCTGGCGAAAGCATGGC (((..((....))..))),60.4,-23.7
GATTGCGGAAACGTAATC ((((.((....)).)))),47.6,-38.8
GATCGGTGATCCGATC ((((((....)))))),56.8,-41.2
GATCAGACCTCTGATC ((((((....)))))),48.4,-40.6
GTACGGGGAAACCTGTGC (.((.((....)).)).),37.3,-25.8
GTTCGCCGAAAGGCAAC (((.(((....)))))),43.3,-12.5
